Laboratory results reported in ChEMBL document CHEMBL4689842, “EUbOPEN Chemogenomics Library wave 1” (2021).

Experiments:
Format in all cases: toxicity, cell-based
HEK-293T = assay: Incucyte cell viability with HEK293T; settings: human, 10 µM, compound concentration 10 uM; further: filed as whole numbers so only -1 and 0 and 1 occur
Fibroblast = assay: Multiplex assay against human fibroblast
Procedure, shortened: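 With compound added, live cells were imaged on a CQ1 microscope at 37°C and 5% CO2; staining with Hoechst33342, BioTracker Green Microtubule Cytoskeleton Dye, MitoTracker Red and Annexin V Alexa Fluor 680 had been done at seeding. The CellPathfinder machine-learning gating scheme split cells into Hoechst high-intensity objects or normal cells, normal cells into healthy, pyknosed or fragmented nuclei, and pyknosed cells into mitotic or apoptotic. The tubulin, mitochondrial-mass and membrane-permeability phenotypes are per cents of healthy-nucleus cells.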

U2OS = assay: Incucyte cell viability with U2OS; settings: human, 10 µM, compound concentration 10 uM; further: filed as whole numbers so only -1 and 0 and 1 occur
[1] = 6 h, replicate number 1, timepoint 6 hours
[2] = 12 h, replicate number 1, timepoint 12 hours
[3] = 18 h, replicate number 1, timepoint 18 hours
[4] = 24 h, replicate number 1, timepoint 24 hours
[5] = 12 h, 1 µM, compound concentration 1 uM, replicate 1
[6] = 12 h, 1 µM, compound concentration 1 uM, replicate 2
[7] = 12 h, 10 µM, compound concentration 10 uM, replicate 1
[8] = 12 h, 10 µM, compound concentration 10 uM, replicate 2
[9] = 24 h, 1 µM, compound concentration 1 uM, replicate 1
[10] = 24 h, 1 µM, compound concentration 1 uM, replicate 2
[11] = 24 h, 10 µM, compound concentration 10 uM, replicate 1
[12] = 24 h, 10 µM, compound concentration 10 uM, replicate 2
[13] = 48 h, 1 µM, compound concentration 1 uM, replicate 1
[14] = 48 h, 1 µM, compound concentration 1 uM, replicate 2
[15] = 48 h, 10 µM, compound concentration 10 uM, replicate 1
[16] = 48 h, 10 µM, compound concentration 10 uM, replicate 2

In the case of `CC(C)c1cc(Nc2nc(N3CCC[C@H](N)C3)ncc2C(N)=O)cc(C(C)C)n1`, the “Growth Rate” value (HEK-293T; [1]) is reported as 0, the “Growth Rate” value (HEK-293T; [2]) is reported as 0 and the “Growth Rate” value (HEK-293T; [3]) is reported as 0. For the same molecule, the “Growth Rate” value (HEK-293T; [4]) was 0, the “Population Apoptotic (%)” value (Fibroblast; [5]) was 57% and the “Population Fragmented Nuclei (%)” value (Fibroblast; [5]) was 33%. For the same molecule, the “Population Healthy Nuclei (%)” value (Fibroblast; [5]) was 36%, the “Population Hoechst High Intensity Objects (%)” value (Fibroblast; [5]) was 13% and the “Population Membrane Permeable-Phenotype (%)” value (Fibroblast; [5]) was 22%. The “Population Mitochondria Different-Phenotype (%)” value (Fibroblast; [5]) was 22%, the “Population Mitotic Cells (%)” value (Fibroblast; [5]) was 42% and the “Population Normal (%)” value (Fibroblast; [5]) was 86%. The “Population Pyknosed Nuclei (%)” value (Fibroblast; [5]) was 30%, the “Population Tubulin-Different-Phenotype (%)” value (Fibroblast; [5]) was 82% and the “Total Cell Count” value (Fibroblast; [5]) was 127. The “Population Apoptotic (%)” value (Fibroblast; [6]) was 44%, the “Population Fragmented Nuclei (%)” value (Fibroblast; [6]) was 12% and the “Population Healthy Nuclei (%)” value (Fibroblast; [6]) was 75%. For the same molecule, the “Population Hoechst High Intensity Objects (%)” value (Fibroblast; [6]) was 9%, the “Population Membrane Permeable-Phenotype (%)” value (Fibroblast; [6]) was 16% and the “Population Mitochondria Different-Phenotype (%)” value (Fibroblast; [6]) was 92%. For the same molecule, the “Population Mitotic Cells (%)” value (Fibroblast; [6]) was 55%, the “Population Normal (%)” value (Fibroblast; [6]) was 90% and the “Population Pyknosed Nuclei (%)” value (Fibroblast; [6]) was 12%. The “Population Tubulin-Different-Phenotype (%)” value (Fibroblast; [6]) was 96%, the “Total Cell Count” value (Fibroblast; [6]) was 82 and the “Population Apoptotic (%)” value (Fibroblast; [7]) was 59%. For the same molecule, the “Population Fragmented Nuclei (%)” value (Fibroblast; [7]) was 30%, the “Population Healthy Nuclei (%)” value (Fibroblast; [7]) was 37% and the “Population Hoechst High Intensity Objects (%)” value (Fibroblast; [7]) was 28%. For the same molecule, the “Population Membrane Permeable-Phenotype (%)” value (Fibroblast; [7]) was 34%, the “Population Mitochondria Different-Phenotype (%)” value (Fibroblast; [7]) was 30% and the “Population Mitotic Cells (%)” value (Fibroblast; [7]) was 40%. The “Population Normal (%)” value (Fibroblast; [7]) was 71%, the “Population Pyknosed Nuclei (%)” value (Fibroblast; [7]) was 31% and the “Population Tubulin-Different-Phenotype (%)” value (Fibroblast; [7]) was 76%. The “Total Cell Count” value (Fibroblast; [7]) was 96, the “Population Apoptotic (%)” value (Fibroblast; [8]) was 65% and the “Population Fragmented Nuclei (%)” value (Fibroblast; [8]) was 19%. For the same molecule, the “Population Healthy Nuclei (%)” value (Fibroblast; [8]) was 31%, the “Population Hoechst High Intensity Objects (%)” value (Fibroblast; [8]) was 14% and the “Population Membrane Permeable-Phenotype (%)” value (Fibroblast; [8]) was 100%. The “Population Mitochondria Different-Phenotype (%)” value (Fibroblast; [8]) was 93%, the “Population Mitotic Cells (%)” value (Fibroblast; [8]) was 34% and the “Population Normal (%)” value (Fibroblast; [8]) was 85%. The “Population Pyknosed Nuclei (%)” value (Fibroblast; [8]) was 48%, the “Population Tubulin-Different-Phenotype (%)” value (Fibroblast; [8]) was 100% and the “Total Cell Count” value (Fibroblast; [8]) was 55. The “Population Apoptotic (%)” value (Fibroblast; [9]) was 48%, the “Population Fragmented Nuclei (%)” value (Fibroblast; [9]) was 30% and the “Population Healthy Nuclei (%)” value (Fibroblast; [9]) was 32%. The “Population Hoechst High Intensity Objects (%)” value (Fibroblast; [9]) was 25%, the “Population Membrane Permeable-Phenotype (%)” value (Fibroblast; [9]) was 17% and the “Population Mitochondria Different-Phenotype (%)” value (Fibroblast; [9]) was 14%. The “Population Mitotic Cells (%)” value (Fibroblast; [9]) was 51%, the “Population Normal (%)” value (Fibroblast; [9]) was 74% and the “Population Pyknosed Nuclei (%)” value (Fibroblast; [9]) was 36%. For the same molecule, the “Population Tubulin-Different-Phenotype (%)” value (Fibroblast; [9]) was 77%, the “Total Cell Count” value (Fibroblast; [9]) was 143 and the “Population Apoptotic (%)” value (Fibroblast; [10]) was 26%. The “Population Fragmented Nuclei (%)” value (Fibroblast; [10]) was 10%, the “Population Healthy Nuclei (%)” value (Fibroblast; [10]) was 68% and the “Population Hoechst High Intensity Objects (%)” value (Fibroblast; [10]) was 5%. The “Population Membrane Permeable-Phenotype (%)” value (Fibroblast; [10]) was 30%, the “Population Mitochondria Different-Phenotype (%)” value (Fibroblast; [10]) was 96% and the “Population Mitotic Cells (%)” value (Fibroblast; [10]) was 73%. The “Population Normal (%)” value (Fibroblast; [10]) was 94%, the “Population Pyknosed Nuclei (%)” value (Fibroblast; [10]) was 20% and the “Population Tubulin-Different-Phenotype (%)” value (Fibroblast; [10]) was 94%. The “Total Cell Count” value (Fibroblast; [10]) was 77, the “Population Apoptotic (%)” value (Fibroblast; [11]) was 63% and the “Population Fragmented Nuclei (%)” value (Fibroblast; [11]) was 26%. The “Population Healthy Nuclei (%)” value (Fibroblast; [11]) was 42%, the “Population Hoechst High Intensity Objects (%)” value (Fibroblast; [11]) was 25% and the “Population Membrane Permeable-Phenotype (%)” value (Fibroblast; [11]) was 17%. For the same molecule, the “Population Mitochondria Different-Phenotype (%)” value (Fibroblast; [11]) was 44%, the “Population Mitotic Cells (%)” value (Fibroblast; [11]) was 36% and the “Population Normal (%)” value (Fibroblast; [11]) was 75%. For the same molecule, the “Population Pyknosed Nuclei (%)” value (Fibroblast; [11]) was 31%, the “Population Tubulin-Different-Phenotype (%)” value (Fibroblast; [11]) was 82% and the “Total Cell Count” value (Fibroblast; [11]) was 92. The “Population Apoptotic (%)” value (Fibroblast; [12]) was 84%, the “Population Fragmented Nuclei (%)” value (Fibroblast; [12]) was 23% and the “Population Healthy Nuclei (%)” value (Fibroblast; [12]) was 23%. The “Population Hoechst High Intensity Objects (%)” value (Fibroblast; [12]) was 17%, the “Population Membrane Permeable-Phenotype (%)” value (Fibroblast; [12]) was 100% and the “Population Mitochondria Different-Phenotype (%)” value (Fibroblast; [12]) was 90%. The “Population Mitotic Cells (%)” value (Fibroblast; [12]) was 16%, the “Population Normal (%)” value (Fibroblast; [12]) was 82% and the “Population Pyknosed Nuclei (%)” value (Fibroblast; [12]) was 53%. For the same molecule, the “Population Tubulin-Different-Phenotype (%)” value (Fibroblast; [12]) was 100%, the “Total Cell Count” value (Fibroblast; [12]) was 57 and the “Population Apoptotic (%)” value (Fibroblast; [13]) was 70%. The “Population Fragmented Nuclei (%)” value (Fibroblast; [13]) was 29%, the “Population Healthy Nuclei (%)” value (Fibroblast; [13]) was 40% and the “Population Hoechst High Intensity Objects (%)” value (Fibroblast; [13]) was 37%. The “Population Membrane Permeable-Phenotype (%)” value (Fibroblast; [13]) was 34%, the “Population Mitochondria Different-Phenotype (%)” value (Fibroblast; [13]) was 7% and the “Population Mitotic Cells (%)” value (Fibroblast; [13]) was 30%. The “Population Normal (%)” value (Fibroblast; [13]) was 62%, the “Population Pyknosed Nuclei (%)” value (Fibroblast; [13]) was 29% and the “Population Tubulin-Different-Phenotype (%)” value (Fibroblast; [13]) was 68%. The “Total Cell Count” value (Fibroblast; [13]) was 162, the “Population Apoptotic (%)” value (Fibroblast; [14]) was 42% and the “Population Fragmented Nuclei (%)” value (Fibroblast; [14]) was 33%. For the same molecule, the “Population Healthy Nuclei (%)” value (Fibroblast; [14]) was 56%, the “Population Hoechst High Intensity Objects (%)” value (Fibroblast; [14]) was 33% and the “Population Membrane Permeable-Phenotype (%)” value (Fibroblast; [14]) was 9%. For the same molecule, the “Population Mitochondria Different-Phenotype (%)” value (Fibroblast; [14]) was 1%, the “Population Mitotic Cells (%)” value (Fibroblast; [14]) was 57% and the “Population Normal (%)” value (Fibroblast; [14]) was 66%. The “Population Pyknosed Nuclei (%)” value (Fibroblast; [14]) was 10%, the “Population Tubulin-Different-Phenotype (%)” value (Fibroblast; [14]) was 58% and the “Total Cell Count” value (Fibroblast; [14]) was 204. For the same molecule, the “Population Apoptotic (%)” value (Fibroblast; [15]) was 95%, the “Population Fragmented Nuclei (%)” value (Fibroblast; [15]) was 43% and the “Population Healthy Nuclei (%)” value (Fibroblast; [15]) was 24%. The “Population Hoechst High Intensity Objects (%)” value (Fibroblast; [15]) was 32%, the “Population Membrane Permeable-Phenotype (%)” value (Fibroblast; [15]) was 66% and the “Population Mitochondria Different-Phenotype (%)” value (Fibroblast; [15]) was 13%. The “Population Mitotic Cells (%)” value (Fibroblast; [15]) was 5%, the “Population Normal (%)” value (Fibroblast; [15]) was 67% and the “Population Pyknosed Nuclei (%)” value (Fibroblast; [15]) was 32%. The “Population Tubulin-Different-Phenotype (%)” value (Fibroblast; [15]) was 66%, the “Total Cell Count” value (Fibroblast; [15]) was 92 and the “Population Apoptotic (%)” value (Fibroblast; [16]) was 80%. The “Population Fragmented Nuclei (%)” value (Fibroblast; [16]) was 27%, the “Population Healthy Nuclei (%)” value (Fibroblast; [16]) was 38% and the “Population Hoechst High Intensity Objects (%)” value (Fibroblast; [16]) was 31%. For the same molecule, the “Population Membrane Permeable-Phenotype (%)” value (Fibroblast; [16]) was 19%, the “Population Mitochondria Different-Phenotype (%)” value (Fibroblast; [16]) was 58% and the “Population Mitotic Cells (%)” value (Fibroblast; [16]) was 19%. For the same molecule, the “Population Normal (%)” value (Fibroblast; [16]) was 68%, the “Population Pyknosed Nuclei (%)” value (Fibroblast; [16]) was 33% and the “Population Tubulin-Different-Phenotype (%)” value (Fibroblast; [16]) was 55%. The “Total Cell Count” value (Fibroblast; [16]) was 135, the “Growth Rate” value (U2OS; 0 h, replicate number 1, timepoint 0 hours) was 1 and the “Growth Rate” value (U2OS; 0 h, replicate number 2, timepoint 0 hours) was 0. The “Growth Rate” value (U2OS; [1]) was 0, the “Growth Rate” value (U2OS; 6 h, replicate number 2, timepoint 6 hours) was 1 and the “Growth Rate” value (U2OS; [2]) was 0. For the same molecule, the “Growth Rate” value (U2OS; [3]) was 0 and the “Growth Rate” value (U2OS; [4]) was 0.
